{"source": "ChEMBL document CHEMBL1145533", "about": "“Antimicrobial activities of ceragenins against clinical isolates of resistant Staphylococcus aureus” (2007)", "key": {"Staphylococcus aureus [1]": {"tested_on": "Staphylococcus aureus", "test": "Antimicrobial activity against glycopeptide-intermediate Staphylococcus aureus by broth microdilution technique after 24 hrs", "format": "functional", "procedure,_shortened": "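CLSI broth microdilution MIC and MBC in duplicate. Mueller-Hinton broth supplemented with Mg 12.5 mg/liter and Ca 25 mg/liter (Ca 50 mg/liter for daptomycin). Inoculum 5 × 10⁵ CFU/ml, 24 h at 35°C, tested up to 32.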"}, "Staphylococcus aureus [2]": {"tested_on": "Staphylococcus aureus", "test": "Antimicrobial activity against heterogeneous glycopeptide-intermediate Staphylococcus aureus by broth microdilution technique after 24 hrs", "format": "functional", "procedure,_shortened": "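CLSI broth microdilution in Mueller-Hinton broth with Mg 12.5 mg/liter and Ca 25 mg/liter. […] MBC determined as well. hVISA isolates were identified by subpopulation analysis.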"}, "Staphylococcus aureus [3]": {"tested_on": "Staphylococcus aureus", "test": "Bactericidal killing activity against Staphylococcus aureus Mu3 at 4 times MIC", "format": "functional", "procedure,_shortened": "(§1)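 Time-kill in triplicate in Mueller-Hinton broth supplemented with Mg 12.5 mg/liter and Ca 25 mg/liter. Agent at 0.5×, 1×, 4× and 10× MIC. Starting inocula 5 × 10⁵ (about 6 log₁₀) or 1 × 10⁸ to 1 × 10⁹ CFU/ml. Samples at 0, 1, 4, 8 and 24 h, serially diluted in cold 0.9% NaCl or filtered to remove carryover. Counted by spiral plating on trypticase soy agar; detection limit 2 log₁₀ CFU/ml. Bactericidal = 99.9% kill.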"}, "Staphylococcus aureus [4]": {"tested_on": "Staphylococcus aureus", "test": "Antibacterial activity against Staphylococcus aureus Mu50 assessed as bacterial density after 24 hrs by time-kill curve analysis", "format": "functional", "procedure,_shortened": "(§2)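 Time-kill in Mueller-Hinton broth with Mg 12.5 mg/liter and Ca 25 mg/liter, run in triplicate. Drug at 0.5×, 1×, 4× and 10× MIC. Starting inocula ~6 log10 CFU/ml (5 × 10⁵ to 10⁶) or 8–9 log10 CFU/ml. Samples taken at 0, 1, 4, 8 and 24 h, diluted in cold 0.9% NaCl (filtered if carryover was possible), then spiral plated. Detection limit 2 log10 CFU/ml. Bactericidal = 99.9% kill.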"}, "Staphylococcus aureus [5]": {"tested_on": "Staphylococcus aureus", "test": "Bactericidal killing activity against 8 to 9 log10 CFU/ml Staphylococcus aureus Mu3 at MIC by time-kill curve analysis", "format": "functional", "procedure,_shortened": "as §2"}, "Staphylococcus aureus [6]": {"tested_on": "Staphylococcus aureus", "test": "Bactericidal killing activity against Staphylococcus aureus Mu50 at 4 times MIC", "format": "functional", "procedure,_shortened": "as §2"}, "Staphylococcus aureus [7]": {"tested_on": "Staphylococcus aureus", "test": "Post antibiotic effect on Staphylococcus aureus Mu50 after 0.5 hrs", "format": "functional, organism-based", "procedure,_shortened": "(§3)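 Exposure for 0.5 h at 1×, 2× and 4× MIC, then rapid drug removal by washing, dilution, filtration or inactivation. PAE = T − C: time for treated culture to rise 1 log₁₀ CFU/ml after removal, minus the same for an untreated control. Reported as average ± standard deviation.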"}, "Staphylococcus aureus [8]": {"tested_on": "Staphylococcus aureus", "test": "Bactericidal killing activity against 8 to 9 log10 CFU/ml Staphylococcus aureus Mu50 at 4 times MIC by time-kill curve analysis", "format": "functional", "procedure,_shortened": "as §1"}, "Staphylococcus aureus [9]": {"tested_on": "Staphylococcus aureus", "test": "Antibacterial activity against Staphylococcus aureus Mu3 assessed as bacterial density after 24 hrs by time-kill curve analysis", "format": "functional", "procedure,_shortened": "as §1"}, "Staphylococcus aureus [10]": {"tested_on": "Staphylococcus aureus", "test": "Antibacterial activity against Staphylococcus aureus Mu3 assessed as bacterial density after 8 hrs by time-kill curve analysis", "format": "functional", "procedure,_shortened": "as §1"}, "Staphylococcus aureus [11]": {"tested_on": "Staphylococcus aureus", "test": "Bactericidal killing activity of vancomycin-intermediate Staphylococcus aureus by time kill curve analysis", "format": "functional, organism-based", "procedure,_shortened": "as §1"}, "Staphylococcus aureus [12]": {"tested_on": "Staphylococcus aureus", "test": "Bactericidal killing activity against Staphylococcus aureus Mu50 at MIC", "format": "functional", "procedure,_shortened": "as §2"}, "Staphylococcus aureus [13]": {"tested_on": "Staphylococcus aureus", "test": "Bactericidal killing activity of heterogenous vancomycin-intermediate Staphylococcus aureus at 10 times MIC by time kill curve analysis", "format": "functional", "procedure,_shortened": "as §1"}, "Staphylococcus aureus [14]": {"tested_on": "Staphylococcus aureus", "test": "Bactericidal killing activity against 6 log10 CFU/ml Staphylococcus aureus Mu50 at 4 times MIC by time-kill curve analysis", "format": "functional", "procedure,_shortened": "as §1"}, "Staphylococcus aureus [15]": {"tested_on": "Staphylococcus aureus", "test": "Bactericidal killing activity against Staphylococcus aureus Mu3 at MIC", "format": "functional", "procedure,_shortened": "as §1"}, "Staphylococcus aureus [16]": {"tested_on": "Staphylococcus aureus", "test": "Bactericidal killing activity against Staphylococcus aureus Mu3 at 0.5 times MIC", "format": "functional", "procedure,_shortened": "as §1"}, "Staphylococcus aureus [17]": {"tested_on": "Staphylococcus aureus", "test": "Post antibiotic effect on Staphylococcus aureus Mu3 after 0.5 hrs", "format": "functional, organism-based", "procedure,_shortened": "as §3"}, "Staphylococcus aureus [18]": {"tested_on": "Staphylococcus aureus", "test": "Post antibiotic effect on vancomycin-resistant Staphylococcus aureus PA after 0.5 hrs", "format": "functional, organism-based", "procedure,_shortened": "(§4)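 Cultures exposed for 0.5 h at 1×, 2× and 4× MIC, then drug removed by washing, dilution, filtration or inactivation. PAE = T − C, where each is the time for counts to rise 1 log10 above the count right after drug removal, for treated (T) and untreated control (C) cultures.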"}, "Staphylococcus aureus [19]": {"tested_on": "Staphylococcus aureus", "test": "Bactericidal killing activity of heterogenous vancomycin-intermediate Staphylococcus aureus by time kill curve analysis", "format": "functional, organism-based", "procedure,_shortened": "as §1"}, "Staphylococcus aureus [20]": {"tested_on": "Staphylococcus aureus", "test": "Bactericidal killing activity against Staphylococcus aureus Mu3 at 10 times MIC", "format": "functional", "procedure,_shortened": "as §2"}, "Staphylococcus aureus [21]": {"tested_on": "Staphylococcus aureus", "test": "Bactericidal killing activity of vancomycin-resistant Staphylococcus aureus by time kill curve analysis", "format": "functional, organism-based", "procedure,_shortened": "as §2"}, "Staphylococcus aureus [22]": {"tested_on": "Staphylococcus aureus", "test": "Bactericidal killing activity of vancomycin-intermediate Staphylococcus aureus at 10 times MIC by time kill curve analysis", "format": "functional", "procedure,_shortened": "as §1"}, "Staphylococcus aureus [23]": {"tested_on": "Staphylococcus aureus", "test": "Bactericidal killing activity against 6 log10 CFU/ml Staphylococcus aureus Mu3 at MIC by time-kill curve analysis", "format": "functional", "procedure,_shortened": "as §1"}, "Staphylococcus aureus [24]": {"tested_on": "Staphylococcus aureus", "test": "Post antibiotic effect on vancomycin-resistant Staphylococcus aureus MI after 0.5 hrs", "format": "functional, organism-based", "procedure,_shortened": "as §4"}, "Staphylococcus aureus [25]": {"tested_on": "Staphylococcus aureus", "test": "Antibacterial activity against Staphylococcus aureus Mu50 assessed as bacterial density after 8 hrs by time-kill curve analysis", "format": "functional", "procedure,_shortened": "as §2"}}}
{"smiles": "CCCCCCCCCC(=O)N[C@@H](Cc1c[nH]c2ccccc12)C(=O)N[C@H](CC(N)=O)C(=O)N[C@@H](CC(=O)O)C(=O)N[C@@H]1C(=O)NCC(=O)N[C@@H](CCCN)C(=O)N[C@@H](CC(=O)O)C(=O)N[C@H](C)C(=O)N[C@@H](CC(=O)O)C(=O)NCC(=O)N[C@H](CO)C(=O)N[C@@H]([C@H](C)CC(=O)O)C(=O)N[C@@H](CC(=O)c2ccccc2N)C(=O)O[C@@H]1C", "values": [{"measurement": "MBC50", "setting": "Staphylococcus aureus [1]", "result": 0.5, "unit": "µg/mL"}, {"measurement": "MBC90", "setting": "Staphylococcus aureus [1]", "result": 1, "unit": "µg/mL"}, {"measurement": "MIC50", "setting": "Staphylococcus aureus [2]", "result": 0.5, "unit": "µg/mL"}, {"measurement": "MIC90", "setting": "Staphylococcus aureus [2]", "result": 1, "unit": "µg/mL"}]}
{"smiles": "CCCCCCCCNCCC[C@@H](C)[C@H]1CC[C@H]2[C@@H]3[C@H](OCCCN)CC4C[C@H](OCCCN)CC[C@]4(C)[C@H]3C[C@H](OCCCN)[C@]12C.Cl.Cl.Cl.Cl", "note": "(stereo partly drawn)", "values": [{"measurement": "T99.9%", "setting": "Staphylococcus aureus [3]", "result": 4, "unit": "h"}, {"measurement": "log10CFU/ml", "setting": "Staphylococcus aureus [4]", "result": -3.75}, {"measurement": "T99.9%", "setting": "Staphylococcus aureus [5]", "result": ">=24 hr"}, {"measurement": "T99.9%", "setting": "Staphylococcus aureus [6]", "result": 4, "unit": "h"}, {"measurement": "Post anitbiotic effect", "setting": "Staphylococcus aureus [7]", "result": "Dose-dependent effect"}, {"measurement": "T99.9%", "setting": "Staphylococcus aureus [8]", "result": ">=24 hr"}, {"measurement": "log10CFU/ml", "setting": "Staphylococcus aureus [9]", "result": -3.75}, {"measurement": "log10CFU/ml", "setting": "Staphylococcus aureus [10]", "result": -3.4}, {"measurement": "Activity", "setting": "Staphylococcus aureus [11]", "result": "Dose-dependent effect"}, {"measurement": "T99.9%", "setting": "Staphylococcus aureus [12]", "result": 8, "unit": "h"}, {"measurement": "T99.9%", "setting": "Staphylococcus aureus [13]", "result": 1, "unit": "h"}, {"measurement": "T99.9%", "setting": "Staphylococcus aureus [14]", "result": 4, "unit": "h"}, {"measurement": "T99.9%", "setting": "Staphylococcus aureus [15]", "result": 8, "unit": "h"}, {"measurement": "T99.9%", "setting": "Staphylococcus aureus [16]", "result": 24, "unit": "h"}, {"measurement": "Post anitbiotic effect", "setting": "Staphylococcus aureus [17]", "result": "Dose-dependent effect"}, {"measurement": "Post anitbiotic effect", "setting": "Staphylococcus aureus [18]", "result": "Dose-dependent effect"}, {"measurement": "Activity", "setting": "Staphylococcus aureus [19]", "result": "Dose-dependent effect"}, {"measurement": "MBC50", "setting": "Staphylococcus aureus [1]", "result": 1, "unit": "µg/mL"}, {"measurement": "MBC90", "setting": "Staphylococcus aureus [1]", "result": 1, "unit": "µg/mL"}, {"measurement": "T99.9%", "setting": "Staphylococcus aureus [20]", "result": 1, "unit": "h"}, {"measurement": "Activity", "setting": "Staphylococcus aureus [21]", "result": "Dose-dependent effect"}, {"measurement": "MIC50", "setting": "Staphylococcus aureus [2]", "result": 1, "unit": "µg/mL"}, {"measurement": "MIC90", "setting": "Staphylococcus aureus [2]", "result": 1, "unit": "µg/mL"}, {"measurement": "T99.9%", "setting": "Staphylococcus aureus [22]", "result": 1, "unit": "h"}, {"measurement": "T99.9%", "setting": "Staphylococcus aureus [23]", "result": 8, "unit": "h"}, {"measurement": "Post anitbiotic effect", "setting": "Staphylococcus aureus [24]", "result": "Dose-dependent effect"}, {"measurement": "log10CFU/ml", "setting": "Staphylococcus aureus [25]", "result": -3.4}]}
{"smiles": "CC(=O)NC[C@H]1CN(c2ccc(N3CCOCC3)c(F)c2)C(=O)O1", "note": "[LINEZOLID]", "values": [{"measurement": "MBC50", "setting": "Staphylococcus aureus [1]", "result": 8, "unit": "µg/mL"}, {"measurement": "MBC90", "setting": "Staphylococcus aureus [1]", "result": 64, "unit": "µg/mL"}, {"measurement": "MIC50", "setting": "Staphylococcus aureus [2]", "result": 1, "unit": "µg/mL"}, {"measurement": "MIC90", "setting": "Staphylococcus aureus [2]", "result": 2, "unit": "µg/mL"}]}
{"smiles": "C[C@H](CCCO)[C@H]1CC[C@H]2[C@@H]3[C@H](OCCCN)CC4C[C@H](OCCCN)CC[C@]4(C)[C@H]3C[C@H](OCCCN)[C@]12C.Cl", "note": "(stereo partly drawn)", "values": [{"measurement": "MBC50", "setting": "Staphylococcus aureus [1]", "result": 8, "unit": "µg/mL"}, {"measurement": "MBC90", "setting": "Staphylococcus aureus [1]", "result": 8, "unit": "µg/mL"}, {"measurement": "MIC50", "setting": "Staphylococcus aureus [2]", "result": 4, "unit": "µg/mL"}, {"measurement": "MIC90", "setting": "Staphylococcus aureus [2]", "result": 8, "unit": "µg/mL"}]}
{"smiles": "CN[C@H](CC(C)C)C(=O)N[C@H]1C(=O)N[C@@H](CC(N)=O)C(=O)N[C@H]2C(=O)N[C@H]3C(=O)N[C@H](C(=O)N[C@H](C(=O)O)c4cc(O)cc(O)c4-c4cc3ccc4O)[C@H](O)c3ccc(c(Cl)c3)Oc3cc2cc(c3O[C@@H]2O[C@H](CO)[C@@H](O)[C@H](O)[C@H]2O[C@H]2C[C@](C)(N)[C@H](O)[C@H](C)O2)Oc2ccc(cc2Cl)[C@H]1O", "note": "[VANCOMYCIN]", "values": [{"measurement": "MBC50", "setting": "Staphylococcus aureus [1]", "result": 8, "unit": "µg/mL"}, {"measurement": "MBC90", "setting": "Staphylococcus aureus [1]", "result": 8, "unit": "µg/mL"}, {"measurement": "MIC50", "setting": "Staphylococcus aureus [2]", "result": 4, "unit": "µg/mL"}, {"measurement": "MIC90", "setting": "Staphylococcus aureus [2]", "result": 8, "unit": "µg/mL"}]}
